Hits are enriched below; roughly 1.3% of the tested compounds scored in any of these assays.
PfG6PD inh: PfG6PD (Plasmodium falciparum) enzyme inhibition. inhibition, % at 20 µM. actives 0.78% (n = 350,000). PfGluPho enzyme, NADPH resazurin-diaphorase fluorescence;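 active = inhibition reaching at least a set limit at 20 µM in the primary screen, cut at about 59% in these data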;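 note: 0% = DMSO wells with substrate and 100% = DMSO wells lacking glucose-6-phosphate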
HKDC1 inh: inhibitors of human hexokinase HKDC1. recombinant HKDC1, G6PDH/diaphorase resazurin coupled fluorescence. Q2TB90. inhibition, % at 20 µM. actives 0.16% (n = 340,000);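 active = inhibition above about 35% when tested at 20 µM, limit read from the data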;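 note: plate controls were DMSO wells with enzyme for no effect and DMSO wells lacking enzyme for full effect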
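Assay system – recombinant HKDC1 (HK5) hexokinase enzyme, produced in-house · Input – HKDC1 at 5 µg/mL · Reagent – glucose plus 1 mM ATP as hexokinase substrates · Timing – 90 min reaction incubation at room temperature, dark · Measured by – G6PDH/diaphorase-coupled fluorescence, 1 mM NADP, 100 µM resazurin, 525/613 nm · Benchmarks – DMSO-enzyme wells negative, buffer-substituted wells positive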
Diaph act CS: diaphorase activation or chemical reduction counter-screen. Diaphorase/resazurin coupled assay, resorufin fluorescence, 16 min; stronger effect = higher value; 1 = vehicle wells, 0 = NADH-free wells. activation factor at 20 µM. actives 0.005% (n = 190,000). AID 1229;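 active = diaphorase activity raised at least twofold by the compound at 20 µM; inactive = activation factor below 2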
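test system = bacterial diaphorase enzyme (C. kluyveri) | quantity = enzyme 0.07 U/mL final | reagent = NADH substrate 0.114 mM plus resazurin dye 0.1 mM, final | incubation = 16 min enzyme reaction, ambient temperature | buffer or medium = HEPES pH 7.4 buffer with MgCl2 and Tween 20 | signal = fluorescence of resorufin, 544 nm excitation, 590 nm emission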
G6PDH counter: inhibits Leuconostoc G6PDH, flagging false hits in G6PDH-based assays; Purified L. mesenteroides G6PDH, diaphorase/resazurin coupled fluorescence, 45 min; inhibition, % at 5 µM; actives 0.12% (n = 200,000); AID 1020; in the data active = inhibition above about 50%
Diaph inh CS: inhibits diaphorase or chemically oxidizes, flagging diaphorase assay artifacts; diaphorase resazurin-to-resorufin fluorescence, NADH, 16 min; bacterial (C. kluyveri) enzyme, not human; actives 0.69% (n = 190,000); inhibition, % at 20 µM;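 active = primary screen inhibition at 20 µM above a set limit, cut at about 50% in these data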;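 note: plate controls were DMSO with full reaction for no effect and wells lacking NADH for full effect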
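Test system: diaphorase enzyme from Clostridium kluyveri; amount: diaphorase at 0.14 U/mL in enzyme working solution; detection: fluorescence of resorufin formed from resazurin, Ex 544/Em 590 nm; times: reaction incubation of 16 min at room temperature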
TbHK1 inh: blocks Trypanosoma brucei hexokinase 1 activity; actives 0.11% (n = 220,000); inhibition, % at 10 µM; recombinant TbHK1, G6PDH-coupled NADH A340;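 active = inhibition of 50% or more in the single-dose primary screen; inactive = inhibition below 50%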
HKDC1 act conf: HKDC1 (human) activation, single-dose confirmed; shares compounds with HKDC1 inh; inhibition, % at 20 µM; recombinant HKDC1, G6PDH/diaphorase resazurin fluorescence; stronger effect = lower value; AID 504708; actives 14% (n = 740);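 active = inhibition at or below a set negative limit, negative inhibition meaning the enzyme was activated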
PfG6PD confirm: confirmation of Plasmodium falciparum G6PD inhibitors; recombinant PfGluPho, NADPH-diaphorase-resazurin fluorescence; inhibition, % at 20 µM; shares compounds with PfG6PD inh; actives 34% (n = 2,400);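 active = inhibition of at least 50% at 20 µM in any single replicate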;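 note: 0% = DMSO with substrate and 100% = DMSO lacking glucose-6-phosphate substrate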
Diaph ctr 10uM: diaphorase inhibition or oxidation at 10 uM NADPH. shares compounds with PfG6PD inh. actives 39% (n = 820). inhibition, % at 20 µM. AID 504862. diaphorase-coupled resazurin reduction, fluorescence, NADPH 10 uM;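 active = average inhibition reaching 50% or more with the compound at 20 µM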;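 note: resorufin red fluorescence formed as diaphorase reduces resazurin using NADPH; 0% = DMSO with enzyme and 100% = DMSO without enzyme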
Diaph ctr 30uM: diaphorase inhibition or oxidation at 30 uM NADPH. inhibition, % at 20 µM. Diaphorase/resazurin coupled assay, resorufin fluorescence. shares compounds with PfG6PD inh. actives 29% (n = 820). AID 504863;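 active = inhibition averaging 50% or more, tested at 20 µM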;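 note: 0% = DMSO with enzyme and 100% = DMSO wells lacking diaphorase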
* marks the source's active call; other numbers are inactive results; nt = no result shown; ! = not confirmed by another sample.

SMILES	PfG6PD inh	HKDC1 inh	Diaph act CS	G6PDH counter	Diaph inh CS	TbHK1 inh	PfG6PD confirm	others
COC(=O)CCC(=O)OC1(C)C(=O)C2=CN(c3ccccc3)C(c3ccc(OC)cc3)=CC2=C(Br)C1=O (stereo not given)	73*	38*	nt	nt	nt	nt	74*	HKDC1 act conf=29;Diaph ctr 10uM=50*;Diaph ctr 30uM=39
CCOC(=O)c1[nH]cc(-c2ccccc2)c1N1CCOCC1	73*	-8	0.9	8	13	-1	25
Cc1cccc(OCC(=O)NCC(=O)N/N=C/c2ccc(O)cc2O)c1	-36	-40	nt	nt	nt	-28	nt
O=C(O)CCNc1cc(N2CCN(C(=O)c3ccco3)CC2)c2noc3c2c1C(=O)c1ccccc1-3	80*	39*	nt	nt	nt	nt	24	HKDC1 act conf=14
COc1ccc(C(=O)c2coc3c2C(=O)C(=O)c2ccccc2-3)cc1	111*	61*	nt	nt	nt	4	104*	HKDC1 act conf=45;Diaph ctr 10uM=97*;Diaph ctr 30uM=92*
O=c1c2ccccc2nc(/C=C/c2cccnc2)n1CCc1ccccc1	21	34	nt	nt	nt	-32	nt	HKDC1 act conf=39
Nc1nc(SCC(=O)c2ccc(F)cc2)n[nH]1	2	-8	0.9	-1	10	-3	nt
CCOC(=O)C(NC(=O)Nc1ccc(Cl)cn1)(Oc1ccccc1)C(F)(F)F (stereo not given)	-1	-6	0.8	8	15	-15	nt
NC(=S)n1[nH]c(-c2ccc([N+](=O)[O-])cc2)c(N=Nc2ccccc2[N+](=O)[O-])c1=O	-3	-3	0.7	8	27	-29	nt
CC(NC1=CC(=O)c2cccnc2C1=O)C(O)c1ccccc1 (stereo not given)	105*	46*	nt	nt	nt	nt	74*	HKDC1 act conf=43;Diaph ctr 10uM=47;Diaph ctr 30uM=43
Cc1cc2c(N)cccc2nn1	100*	35*	0.6	52*	44	0	4	HKDC1 act conf=4
Cc1cc(C(=O)Cn2cnc3cc(F)ccc3c2=O)c(C)n1C1CC1	-3	-5	nt	nt	nt	nt	nt
Cc1c(Cc2ccccc2)sc(NC(=O)Cc2ccccc2)c1C(N)=O	54	-52	nt	nt	nt	7	nt	HKDC1 act conf=-7
Nc1ccc(S(=O)(=O)c2cc(O)c3ccccc3c2O)cc1	103*	55*	nt	nt	nt	nt	70*	HKDC1 act conf=69;Diaph ctr 10uM=33;Diaph ctr 30uM=19
Cc1ccc(S(=O)(=O)N2CCN(C(=O)c3cc4c(s3)CCCC4)CC2)cc1	4	5	nt	nt	nt	nt	nt
COc1cc(/C=C2\SC(c3ccccc3)=NC2=O)cc(Cl)c1O	61*	49*	0.4	17	64*	-7	46	HKDC1 act conf=24
COc1cc(N=c2ssnc2Cl)cc(OC)c1	78*	-51	0.7	22	27	17	65*	HKDC1 act conf=-33;Diaph ctr 10uM=-34;Diaph ctr 30uM=-23
COc1ccc(/C=C/C(=O)c2ccc([N+](=O)[O-])o2)cc1	29	31	nt	nt	nt	nt	nt
Cc1cc(OCC(=O)Nc2nnc(C3CC3)s2)ccc1[N+](=O)[O-]	-25	-2	0.9	9	11	-11	nt
COCCOCCn1c(/C=C/c2ccccc2)nc2ccccc21	63*	-12	0.9	-4	11	-48	40
Cc1ccc(C(=O)C(C)OC(=O)c2n[nH]c(=O)c3ccccc23)cc1 (stereo not given)	-18	2	0.9	0	13	-1	nt
Cc1cccc(NC(=O)C2Cc3ccccc3CN2C(=O)OCc2ccccc2)c1C (stereo not given)	-1	5	0.8	17	20	36	nt
O=C1C(Cl)=C(NC(=O)c2ccccc2)C(=O)C(Cl)=C1NC(=O)c1ccccc1	114*	43*	nt	nt	nt	nt	110*	HKDC1 act conf=41;Diaph ctr 10uM=86*;Diaph ctr 30uM=61*
Cc1cc(=O)oc2cc(NC(=O)c3cc([N+](=O)[O-])ccc3N3CCOCC3)ccc12	0	3	0.9	-10	8	-20	nt
CCOC(=O)Cn1nc(NC(=O)c2ccc3c(c2)OCO3)cc1C	10	-6	nt	nt	nt	nt	nt
SMILES	PfG6PD inh	HKDC1 inh	Diaph act CS	G6PDH counter	Diaph inh CS	TbHK1 inh	PfG6PD confirm	others
CC(C)(C=O)C1=CC(=O)c2ccccc2C1=O	119*	51*	0.8	45	16	-18	103*	HKDC1 act conf=41;Diaph ctr 10uM=85*;Diaph ctr 30uM=66*
N#Cc1c(NC(=O)c2ccccc2)sc2c1CCCCC2	3	-4	0.8	3	17	-5	nt
COC(=O)c1ccccc1NC1=C/C(=N\S(=O)(=O)c2cccs2)c2ccccc2C1=O	101*	39*!	0.8	49	16	-23	67*	HKDC1 act conf=39;Diaph ctr 10uM=37;Diaph ctr 30uM=42
Cc1ccc2nc(SCc3nnc(-c4cccs4)o3)[nH]c2c1	84*	0	0.8	4	21	-2	41
O=C(O)c1cc(O)c2c(c1)[C@@H]([C@H]1c3cc(C(=O)O)cc(O)c3C(=O)c3c(O[C@@H]4O[C@H](CO)[C@@H](O)[C@H](O)[C@H]4O)cccc31)c1cccc(OC3O[C@H](CO)[C@@H](O)[C@H](O)[C@H]3O)c1C2=O (stereo not given in full)	69*	83*	nt	nt	nt	nt	7	HKDC1 act conf=51
COc1ccc(C(=O)NCc2ccco2)cc1S(=O)(=O)NC1CC1	6	-4	nt	nt	nt	nt	nt
CCCCCC(=O)Nc1cc(S(=O)(=O)O)cc2cc(S(=O)(=O)O)cc(O)c12	45	33	nt	nt	nt	nt	nt	HKDC1 act conf=19
Cc1ccc(S(=O)(=O)/N=C2\C=C(Nc3cccc(C(=O)O)c3)C(=O)c3ccccc32)cc1	67*	45*	nt	nt	nt	nt	69*	HKDC1 act conf=80;Diaph ctr 10uM=89*;Diaph ctr 30uM=86*
CCCN1C(=O)/C(=C/c2nc3ccccc3c(=O)[nH]2)c2ccccc21	-1	4	0.8	6	22	16	nt
CCc1ccc(S(=O)(=O)/N=C2\C=C(Nc3ccc(C(=O)O)cc3)C(=O)c3ccccc32)cc1	65*	54*	nt	nt	nt	nt	31	HKDC1 act conf=60
COc1ccc(Cn2c(C)nc3c(c2=O)c2nc4ccccc4nc2n3Cc2ccco2)cc1	36	33	nt	nt	nt	nt	nt	HKDC1 act conf=-10

Compound activity (PubChem BioAssay)
